Test system: MS2 coat protein
Assay: apparent Kd, MS2 coat protein; higher = weaker binding; RNA-MaP array; FMN 200 µM where present
Procedure, shortened: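 Green signal from SNAP-549-labelled MS2 coat protein was normalised to red-channel RNA signal and to the median Fmax of control clusters. The protein was titrated from 0.7 or 1.5 nM, doubling to 3 µM, without and then with constant ligand, over designs transcribed by stalled E. coli RNA polymerase on Illumina sequencing-chip clusters, in 100 mM Tris-HCl pH 7.5, 80 mM KCl, 4 mM MgCl2, BSA, DTT, yeast tRNA and Tween-20. The apparent Kd is the median of filtered per-cluster binding-curve fits.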

[1] = designed as: OFF switch for flavin mononucleotide, no ligand
[2] = ligand present: flavin mononucleotide, designed as: OFF switch for flavin mononucleotide
[3] = designed as: ON switch for flavin mononucleotide, no ligand
[4] = ligand present: flavin mononucleotide, designed as: ON switch for flavin mononucleotide

Sequence	apparent Kd [1] [nM]	apparent Kd [2] [nM]	apparent Kd [3] [nM]	apparent Kd [4] [nM]
GUCCUCAAGACAGGAUAUCCAUACAACGCGCUAGGAGAAGGGUCUACAUGAGGAUCACCCAUGUGAUUCUGAGAAUUUGGUGGG	313	148		
GUUUUUUUUAGUUCAUACUAUAAGAUAGAAGGUGAAAUAUAGACAUGAGGAUCACCCAUGUAAUUCAAGGAUAUGUAGUUACUC			44.1	24.8
UUUUAACAUGAGGAUCACCCAUGUGAGGAUAUCGAAAUUUAUAUUAAUAUUAAUUAUUCGAGAAGGCACAUUUU	119	126		
CGGUAUAUGAAGGGCGAAAGCCCACAUGAGGAUCACCCAUGUAGAAGGCGGGCCGCAACGCGGCCCGAGGAUAUACAAUAUACA	6.5	12.4		
UCUCUGCGAGGAUAUACGUGCGCGCGCGCGCGCGCGCGCGUACAUGAGGAUCACCCAUGUAGAAGGCGCUCUGC	30.8	28.2		
UUUAUUUAGGCAGGAUAUACAUGUAUAUAUAUUUCUUUAUAUCUUAUUACAUGAGGAUCACCCAUGUAGAAGGGCCUUAUUAUA	17.3	23.6		
ACGCAACAUGAGGAUCACCCAUGUGAGGAUAUGUAAAUAGUAAACAAAUAGGAAAUGAACAGAAGGCACACCGG	33.8	46		
AGCGACCAAGGAUAUACAUGAGGAUCACCCAUGUCGGCGACCUUCCUGGGAUUUCUUAGUAGAAGGUGGUCAAU	42.7	86.9		
GUCAGCUCGUGAGGAUAUACAACACUGCUUCGGCAGAGUAUUAAGAUCACAUGAGGAUCACCCAUGUAGAAGGCACGAGCUGAU	10.3	117		
AGCUACGUUUCGUAGCAGUGUCAUCGAGAAGGCUCAUAUACAUGAGGAUCACCCAUGUUAACAUGGGAGGAUAUCGAUGAUACA			50.2	6.64
GUAGCUAUCGGAGGAUAUUCAAUAUACAUGAGGAUCACCCAUGUUAAAGUGGGAGAAGGCCGAUAGCUACAAGAGCGAAAGCUC			13.6	6
AGUGUGUUAGGAUAUCGGAUAUGCUGGAGGAGGUGGAGUUACGAGAAGGAACAUGAGGAUCACCCAUGUAGGAC	25.8	23.2		
GUCAGCUCGUGAGGAUAUACAUGUGCUGGAGACAGCACUAUUAAAUUCACAUGAGGAUCACCCAUGUAGAAGGCACGAGCUGAU	15.2	18.6		
AUCUUUAAGAUAGGAUAUAGUAUGAUGGUUUAAUUAGAAGGAUCUCACAUGAGGAUCACCCAUGUAAUAGGAUUACCCAUGUAU	46.1	31.7		
UAUGAACAUGAGGAUCACCCAUGUGGUAAGAUCACAGGAUAUCACCUCGGACGUGCGAUGUGAGAAGGGUGAUGGU			585	113
GUACCUUAUGAGAAGGCGAUCAUGAAACAUGAUCGAGGAUAUCAUGUAAACAUGAGGAUCACCCAUGUAUGGGUAUUAUGGUAC			191	25.6
GGGUACAUCGGAGGAUAUCAUGUAAAUACAUGAGGAUCACCCAUGUCGAUGGAGACGUCGGAGAUUGAGAAGGCCGAUGUACCG			91	7.8
GUACCUUAUGAGAAGGCGGUCAUGAAACAUGAUCGAGGAUAUCAUGUAAACAUGAGGAUCACCCAUGUAUGGGUAUUAUGGUAA			61.1	11.2
CCGAAUAUGCAGGAUAUCUUAUCGGAAACGAUAAGAGAAGGGUAAACAUGAGGAUCACCCAUGUUCCUUAACGG	20.3	21		

Sequence	apparent Kd [1] [nM]	apparent Kd [2] [nM]	apparent Kd [3] [nM]	apparent Kd [4] [nM]
UAAUUAAGUGUGAGGAUAUGCUGGUCCUUGGAUCAGCAGAAGGCACAUGAGGAUCACCCAUGUAAUAUAUUUAU	97.4	493		
UUCGUGUAAGGAUAUACGACCCAUCCCAUUGGGAUGGACACGUAGAAGGUACAUGAGGAUCACCCAUGUGCUCC	27.3	135		
AGAUGUACAGCGAUAUGAUCGAGAGAUCAUGUCGCUGAAUUUAGAAGGACAUGAGGAUCACCCAUGUAGGAUAUGGGUGUAAUA			80.8	72.8
AUAUAUAUAAAGAAGGUGCCAGCGAGAGCUGCACAUGAGGAUCACCCAUGUUGUCGGUGACGACGCAAGGAUAUUUAUAUAUAU			31.6	7.28
UUGUUCUGAGGAUAUACAUGAGGAUCACCCAUGUGUUUCUGCUUGGUGUCUUGCGUUUGUAGAAGGCUGUUCUC	26.5	28		
AGCCAAGCAGGAUAUGCACGUAAUAACAUGAGGAUCACCCAUGUGACCGAUUUAUAUUCUGCAGAAGGGCUUGGAU	29	118		
CCCGGACAUGAGGAUCACCCAUGUUAGGAUAUCUAGAGGAUCUAAACCGAAUAGAUCCAGAGAAGGGAUGUGGG		46.5		
CCCGGUCUGGAGGAUAUUAUAGAGCGUGCUUAAUAAGAAGGUCAGACAUGAGGAUCACCCAUGUUCUUACCCGG	23.3	53.8		
AUCAUGUAAGGAUAUCUUACAUGUGACGAAAGUCACAGUUAAGAGAAGGUACAUGAGGAUCACCCAUGUAUAAC	27.4	54.9		
UUGUUGUAUGAAGGAUAUACUUAACAUGAGGAUCACCCAUGUGGUGUUGUGAGUGAGUGAGUUUAGUAGAAGGUCAAUUCUUUU	221	201		
UGGUUGUCAGGAUAUUGGGUUUUUAACUUUAGUUUUAUAUUCGAGAAGGGACAUGAGGAUCACCCAUGUUACGU	32.7	37.6		
GUGUAGAUAGGAUAUGCUGGAAUCUAGCGAAGCUAGGUUCCACAUGAGGAUCACCCAUGUAGAAGGGUCUACAC	200	54		
GGUACCAUCACAGGAUAUGCUUUCCGUUGGGAAGCAGAAGGGUGUAACAUGAGGAUCACCCAUGUGGUGCCCGGGCGUGAGCCC			135	15.6
AACAAACAUGAGGAUCACCCAUGUCAGGAUAUGCACAAACAAACAAACAAACAAGCAAGCAGAAGGGACACAAC	21.7	39.7		
GGUAUCGGAGGAGGAUAUGAGCGUAUCGCUGCCUCAGAAGGCCUACUGAUACAUGAGGAUCACCCAUGUUGCGGUAAUCCUACU	283	23.5		
AGUGCCAUGUAGAAGGGAGAUCUGAUUCAGAUCUCAGGAUAUACAUGAGGAUCACCCAUGUAAAUGCACUGCACGAGAGUGCAA	12.5	30.9		
GCCUGCUGGCGAGGAUAUUCUGUGCGGUUCCGGCUCGUGUCUGUUACAUGAGGAUCACCCAUGUAGGAGAAGGUGUCUGUGGCC	4.75	5.01		
UUUUAACAUGAGGAUCACCCAUGUGAGGAUAUCGAAAUUUAUAUUUAUAUUUAUAUUACGAGAAGGCACAUUUU	84.9	102		
AUAAGUGCAGGAUAUACGGGAAGCUAGCGAAAGCUAGCAAAACAUGAGGAUCACCCAUGUAGAAGGGCACAAUA	57.4	121		

Sequence	apparent Kd [1] [nM]	apparent Kd [2] [nM]	apparent Kd [3] [nM]	apparent Kd [4] [nM]
GUCCGCUCGUGAGGAUAUACAACACUGCUUCGGCAGUGUAUUAAGAUCACAUGAGGAUCACCCAUGUAGAAGGCACGAGCUGAU	13.7	289		
AAUUAUUUACAGAAGGAGUAUGAUAAUGUUUUACUAGGAUAUGUAUACAUGAGGAUCACCCAUGUUAUUGUAGGUUUUUUAUGU	12.7	9.65		
GGGCUGUCAGGAUAUCUCGGGCUCGGGUAAACUCGGGCUCGGGAGAAGGGACAUGAGGAUCACCCAUGUGGCCC	30.4	33		
ACAAUAGUAUCACAUGUAUUACAUGAGGAUCACCCAUGUAACUAGGAUAUGUUUUAAAAUUUACAACAGAAGGAGUUAUUAUGU	8.2	14.6		
ACGGCAGUCGAAGGAUAUGGUUACAUGAGGAUCACCCAUGUCUAGGUUCUUAAAUAGUAUAAUUUCCAGAAGGUCGAAGGCCUA	29.4	35.5		
GGCGAACAGGCUAACAUGAGGAUCACCCAUGUGGACUCAUGGUAGGAUAUGCUGUACAAAGUACAGCAGAAGGGCCGGUGAGCC			139	376
CGGUCGAUGUAAGGAUAUCGACUGGAUAACAGUCGAGAAGGUACAUGAGGAUCACCCAUGUAAUCCUAAUAAUAAUAACGACCG	12.6	18		
AUUCAGCGAGGAUAUACAGGUUCUGGGUGAGGCUCGGCGAGACAUGAGGAUCACCCAUGUAGAAGGUGCUAGCC	341	284		
ACGCCCUGAGGAUAUCUUUUCCCGUACAUGAGGAUCACCCAUGUUUUCCUCCGGGCUUCGAGAGAAGGCAGGCCCA	22.3	41.2		
AAAUGCCUGUCGAUGCUCGACAUGAGGAUCACCCAUGUAUAGCAGGAUAUGCAGAACUGACUCGUGCAGAAGGGCUAUACCUAA	38.2	315		
AGGUCAACCACAGGAUAUGGCUAGCAUAGCUAGCCAGAAGGGUGGUCGUUGCCAUGUAAAUACAUGAGGAUCACCCAUGUAUCC			190	49.5
CUGAUGUCAGGAUAUCGGUGGCUCACUUGUGUGUGCCAGACCGAGAAGGGACAUGAGGAUCACCCAUGUCUUUA	20.2	46.2		
AUUUGUAAUACAGGAUAUGUUAGUUUACAGUAGAUUGGUUAUUACUCAACUACAGAAGGGUAGUACAUGAGGAUCACCCAUGUA			20.7	14.8
CUCUCGCGAGGAUAUGAUUUAAGUAACAUGAGGAUCACCCAUGUUUUUCCGUUGUUAUGUUCAGAAGGCGCGUGAU	44.2	84.3		
GUCAGUGUGGUAGGAUAUCGAAACGGUCAGUUACGAGAAGGGCUACAUGAGGAUCACCCAUGUAUCCAGGAUCGGCUUACAGUA	6.16	6.27		
GUAGAGUCAGGAUAUACGAGAUCGAAAGAUCGUCGAUCCUUACAUGAGGAUCACCCAUGUAGAAGGGACUCUAC	22.7	238		
UCAUUAUAAAUCCAUCAUAACUACAUGAGGAUCACCCAUGUGCAGGAUAUCGAUAAUUUAACUAACGAGAAGGGCAUUUACAGA	37.6	139		
AUAUCUUAUGAGAAGGCGAUCAUGAAACAUGAUCGAGGAUAUCAUGUAAACAUGAGGAUCACCCAUGUAUGGGUAUUAUGGUAU			89.4	57
